ChEMBL document CHEMBL5380783, “N-Substituted l-Iminosugars for the Treatment of Sanfilippo Type B Syndrome” (J Med Chem, 2023)
The source made the active and inactive calls. The calls are words filed in the database; no cut-off is given here.

Legend:
[1] = test system: SK-N-BE(2); experiment: Inhibition of lysosomal defects in NAGLU-silenced human SK-NBE cell clones assessed as reduction in accumulation of enlarged LAMP1-positive lysosomal structures within the cytoplasm at 20 uM incubated for 48 hrs by LAMP1 staining based indirect immunofluorescence assay; format: functional
Summary of the method: (§1)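 Control and NAGLU-silenced SK-NBE clones grown on coverslips with 20 μM compound for 48 h. Fixed in 3.7% formaldehyde, permeabilized with saponin/BSA buffer, stained with anti-Lamp1 or anti-HS 10E4 for 1 h, then Alexa secondaries. Confocal imaging with 63× objective. Scored as percent cells with enlarged Lamp1 structures or membrane HS, plus mean fluorescence intensity, over 50 random cells from three experiments.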

[2] = test system: SK-N-BE(2); experiment: Effect on lysosome size and distribution in human SK-NBE cell clone assessed as at 20 uM incubated for 48 hrs by LAMP1 staining based indirect immunofluorescence assay; format: functional; summary of the method: as §1
[3] = test system: IB3-1; experiment: Cytotoxicity against human IB3-1 cells assessed as induction of apoptosis upto 100 uM; format: toxicity, cell-based; details: ib3-1, 100 µM
[4] = test system: HaCaT; experiment: Cytotoxicity against human HaCaT cells assessed as induction of apoptosis upto 100 uM; format: toxicity, cell-based
[5] = Cytotoxicity against human CuFi cells assessed as induction of apoptosis upto 100 uM; format: toxicity, cell-based
[6] = test system: IB3-1; experiment: Antiproliferative activity against human IB3-1 cells upto 100 uM; format: toxicity, cell-based; details: ib3-1, 100 µM
[7] = test system: HaCaT; experiment: Antiproliferative activity against human HaCaT cells upto 100 uM; format: toxicity, cell-based
[8] = Antiproliferative activity against human CuFi cells upto 100 uM; format: toxicity, cell-based
[9] = test system: SK-N-BE(2); experiment: Inhibition of heparan sulfate accumulation on cell membrane in NAGLU-silenced human SK-NBE cells clone at 20 uM incubated for 48 hrs by indirect immunofluorescence staining analysis; format: functional, cell-based; summary of the method: as §1
[10] = test system: SK-N-BE(2); experiment: Effect on heparan sulfate changes in human SK-NBE cell membrane at 20 uM incubated for 48 hrs by indirect immunofluorescence staining analysis; format: functional, cell-based; summary of the method: as §1
[11] = test system: Fibroblast; experiment: Inhibition of lysosomal defects in Sanfilippo-B patient derived human fibroblast cells assessed as reduction in accumulation of enlarged LAMP1-positive lysosomal structures within the cytoplasm at 20 uM incubated for 48 hrs by LAMP1 staining based indirect immunofluorescence assay; format: functional, cell-based
Summary of the method: (§2)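 HDFa, MPS IIIA, MPS IIIB and MPS I patient fibroblasts in DMEM, 10% FBS, grown 48 h on coverslips with 20 μM compound. Double immunostained for HS (10E4) and Lamp1 with DAPI, confocal imaging. Mean fluorescence intensity expressed relative to untreated cells (d-enantiomers: percent positive cells), 50 random cells from three experiments.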

[12] = test system: Fibroblast; experiment: Inhibition of lysosomal defects in Sanfilippo-B patient derived human fibroblast cells assessed as reduction in more concentrated lysosomal distribution in the perinuclear region of the cytoplasm at 20 uM incubated for 48 hrs by LAMP1 staining based indirect immunofluorescence assay; format: functional, cell-based; summary of the method: as §2
[13] = test system: Fibroblast; experiment: Inhibition of lysosomal defects in Sanfilippo-B patient derived human fibroblast cells assessed as dispersion of lysosomes all over the cytoplasm at 20 uM incubated for 48 hrs by LAMP1 staining based indirect immunofluorescence assay; format: functional, cell-based; summary of the method: as §2
[14] = test system: Fibroblast; experiment: Effect on heparan sulfate changes in human fibroblast cells at 20 uM incubated for 48 hrs by indirect immunofluorescence staining analysis; format: functional, cell-based; summary of the method: as §2
[15] = test system: HeLa; experiment: Inhibition of heparan sulfate accumulation on cell membrane in human HeLa cells at 20 uM incubated for 48 hrs by indirect immunofluorescence staining analysis; format: functional, cell-based
Summary of the method: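 HeLa cells grown 48 h with compound, then immunostained with anti-HS antibody 10E4 to gauge membrane HS.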

[16] = test system: HeLa; experiment: Cytotoxicity against human HeLa cells assessed as reduction in cell viability at 20 uM incubated for 48 hrs by trypan blue exclusion method; format: functional, cell-based
Summary of the method: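 HeLa cells seeded at 100,000 per well and grown overnight in complete RPMI. Exposed to 20 μM compound in the same medium for 48 h at 37 °C; untreated mock as control. Cells trypsinized, live cells counted by trypan blue exclusion on an automated counter. Means of three independent experiments, each in triplicate, with s.e.m.; Student's t-test, p < 0.05.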

[17] = test system: SK-N-BE(2); experiment: Inhibition of lysosomal defects in NAGLU-silenced human SK-NBE cell clones assessed as reduction in more concentrated lysosomal distribution in the perinuclear region of the cytoplasm at 20 uM incubated for 48 hrs by LAMP1 staining based indirect immunofluorescence assay; format: functional; summary of the method: as §1
[18] = test system: SK-N-BE(2); experiment: Inhibition of lysosomal defects in NAGLU-silenced human SK-NBE cell clones assessed as dispersion of lysosomes all over the cytoplasm at 20 uM incubated for 48 hrs by LAMP1 staining based indirect immunofluorescence assay; format: functional; summary of the method: as §1
[19] = test system: Fibroblast; experiment: Inhibition of heparan sulfate accumulation on cell membrane in Sanfilippo-B patient derived human fibroblast cells at 20 uM incubated for 48 hrs by indirect immunofluorescence staining analysis; format: functional, cell-based; summary of the method: as §2
[20] = test system: Fibroblast; experiment: Inhibition of lysosomal defects in Sanfilippo-A patient derived human fibroblast cells assessed as reduction in accumulation of enlarged LAMP1-positive lysosomal structures within the cytoplasm at 20 uM incubated for 48 hrs by LAMP1 staining based indirect immunofluorescence assay; format: functional, cell-based; summary of the method: as §2
[21] = test system: Fibroblast; experiment: Inhibition of heparan sulfate accumulation on cell membrane in Sanfilippo-A patient derived human fibroblast cells at 20 uM incubated for 48 hrs by indirect immunofluorescence staining analysis; format: functional, cell-based; summary of the method: as §2
[22] = test system: Fibroblast; experiment: Inhibition of lysosomal defects in MPS-1 patient derived human fibroblast cells assessed as reduction in accumulation of enlarged LAMP1-positive lysosomal structures within the cytoplasm at 20 uM incubated for 48 hrs by LAMP1 staining based indirect immunofluorescence assay; format: functional, cell-based; summary of the method: as §2
[23] = test system: Fibroblast; experiment: Inhibition of heparan sulfate accumulation on cell membrane in MPS-1 patient derived human fibroblast cells at 20 uM incubated for 48 hrs by indirect immunofluorescence staining analysis; format: functional, cell-based; summary of the method: as §2

Row | Compound | inhibition [1] | Activity [2] | Activity [3] | Activity [4] | Activity [5] | Activity [6] | Activity [7] | Activity [8] | inhibition [9] | Activity [10] | inhibition [11] | inhibition [12] | inhibition [13] | Activity [14] | inhibition [15] | Activity [16] | inhibition [17] | inhibition [18] | inhibition [19] | inhibition [20] | other results
1 | CCCCCCOCCCCCN1C[C@@H](O)[C@H](O)[C@@H](O)[C@@H]1CO.Cl | inactive | inactive | Non-Toxic | Non-Toxic | Non-Toxic | Non-Toxic | Non-Toxic | Non-Toxic | inactive | inactive | inactive | inactive | inactive | inactive | inactive | inactive | – | – | – | – | –
2 | CCCCCCCCCOCCCCCN1C[C@@H](O)[C@H](O)[C@@H](O)[C@@H]1CO.Cl | inactive | inactive | Non-Toxic | Non-Toxic | Non-Toxic | Non-Toxic | Non-Toxic | Non-Toxic | inactive | inactive | inactive | inactive | inactive | inactive | inactive | inactive | – | – | – | – | –
3 | CCCCN1C[C@H](O)[C@@H](O)[C@H](O)[C@H]1CO | inactive | inactive | – | – | – | – | – | – | – | – | inactive | inactive | inactive | inactive | – | inactive | inactive | inactive | inactive | inactive | inhibition [21]: inactive; inhibition [22]: inactive; inhibition [23]: inactive
4 | OC[C@H]1NC[C@H](O)[C@@H](O)[C@@H]1O | inactive | inactive | – | – | – | – | – | – | – | – | inactive | inactive | inactive | inactive | – | inactive | inactive | inactive | inactive | inactive | inhibition [21]: inactive; inhibition [22]: inactive; inhibition [23]: inactive
5 | CCCCCCCCCN1C[C@@H](O)[C@H](O)[C@@H](O)[C@@H]1CO.Cl | inactive | inactive | Non-Toxic | Non-Toxic | Non-Toxic | Non-Toxic | Non-Toxic | Non-Toxic | inactive | inactive | inactive | inactive | inactive | inactive | inactive | inactive | – | – | – | – | –
